Data set [1] can be described thus: Cytotoxicity against human W1L2 cells assessed as growth inhibition after 72 hrs by trypan blue assay. It counts as functional, cell-based. Particulars: WIL2, 72 h.
The test system of data set [2] is MCF7. The data set is described as follows: Cytotoxicity against human MCF7 cells after 24 hrs by clonogenic assay. Particulars: MCF7, 24 h. Type of data set: functional, cell-based. An outline of the steps:
(§1)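 Cells were exposed to compound for the indicated time and then seeded in 3% agar over a sheep erythrocyte feeder layer. Plates were cultured 14–21 days at 37 °C, and colonies were counted with a digital colony counter.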

Data set [3] is described as follows: Cytotoxicity against human NYH cells by clonogenic assay. Type of data set: functional, cell-based.
In data set [4] the test system is A2780. The data set is described as follows: Antitumor activity against human A2780 cells xenografted in NMRI/nude mouse assessed as tumor growth inhibition at 0.63 mg/kg, ip bid administered for 5 days measured at day 14 relative to vehicle-treated control. It counts as functional. Particulars: route intraperitoneal. Summed up: (§2)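 A2780 xenografts started from small tumours (about 100 mm³). Dosing was i.p. bid on days 0-4. Tumour volume was estimated as width²×length/2 and compared at day 14 with vehicle-treated animals as T/C%.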

Data set [5] relates to HCT-116. The data set is described as follows: Cytotoxicity against APO866-resistant human HCT116 cells assessed as growth inhibition after 72 hrs by WST-1 assay. To be noted: HCT-116, 72 h. Type of data set: functional, cell-based.
Data set [6] has as its system MCF7. The data set is described as follows: Cytotoxicity against human MCF7 cells after 96 hrs by clonogenic assay. It counts as functional, cell-based. Particulars: MCF7, 96 h. Summed up:
as §1

Data set [7] relates to A2780. The data set is described as follows: Cytotoxicity against human A2780 cells after 24 hrs by clonogenic assay. Particulars: A2780, 24 h. It counts as functional, cell-based. Summed up:
as §1

Data set [8] deals with A2780. Nature of the data set: Antitumor activity against human A2780 cells xenografted in NMRI/nude mouse assessed as tumor growth inhibition at 5 to 10 mg/kg, ip bid administered for 10 days measured during compound administration. Type of data set: functional, organism-based. An outline of the steps: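 Mice bearing large A2780 xenografts were dosed i.p. bid at 5 and 10 mg/kg. Toxic signs were scored as body weight loss and reduced activity level compared with control mice. Tumour volume was estimated as width²×length/2.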
(A xenograft is tissue or cells of one species grown in another, often human tumour cells in immunodeficient mice.)

Data set [9] has as its system HCT-116. The data set is described as follows: Resistance factor, ratio of IC50 for APO866-resistant human HCT116 cells to IC50 for human HCT116 cells. It counts as functional.
The test system of data set [10] is HCT-116. The data set is described as follows: Cytotoxicity against human HCT116 cells assessed as growth inhibition after 72 hrs by WST-1 assay. It counts as functional, cell-based. Particulars: HCT-116, 72 h. Background: Tetrazolium assays rely on reduction of a dye to a coloured formazan, in cell work by metabolically active cells.
Data set [11] concerns A2780. Nature of the data set: Antitumor activity against human A2780 cells xenografted in NMRI/nude mouse containing large tumors assessed as tumor growth inhibition at 3 mg/kg, ip bid administered on day 1 to 4 and day 7 to 11 measured during compound administration. It counts as functional, organism-based. The arrangement: dose 3 mg/kg.
A further data set has as its system SK-OV-3. The data set is described as follows: Cytotoxicity against human SKOV3 cells by clonogenic assay. It counts as functional, cell-based.
A further data set concerns A-431. The data set is described as follows: Cytotoxicity against human A431 cells by clonogenic assay. It counts as functional, cell-based.
For data set [12], the system named is A2780. Nature of the data set: Ratio of APO866 to compound for antitumor activity against human A2780 cells xenografted in NMRI/nude mouse. Type of data set: functional.
For data set [13], the system named is A2780. The data set is described as follows: Antitumor activity against human A2780 cells xenografted in NMRI/nude mouse assessed as tumor growth inhibition at 2.5 mg/kg, ip bid administered for 5 days measured at day 14 relative to vehicle-treated control. Type of data set: functional. Particulars: route intraperitoneal. An outline of the steps: as §2
In data set [14] the test system is MCF7. Nature of the data set: Cytotoxicity against human MCF-7 cells assessed as growth inhibition after 72 hrs by WST-1 assay. It counts as functional, cell-based. To be noted: MCF7, 72 h.
Data set [15] has as its system A2780. Nature of the data set: Cytotoxicity against human A2780 cells assessed as growth inhibition after 72 hrs by WST-1 assay. Type of data set: functional, cell-based. Particulars: A2780, 72 h.
Another data set concerns DU-145. Nature of the data set: Cytotoxicity against human DU145 cells by clonogenic assay. Type of data set: functional, cell-based.
The subject of another data set is PC-3. The data set is described as follows: Cytotoxicity against human PC3 cells by clonogenic assay. Type of data set: functional, cell-based.
The subject of data set [16] is A2780. The data set is described as follows: Antitumor activity against human A2780 cells xenografted in NMRI/nude mouse assessed as tumor growth inhibition at 1.25 mg/kg, ip bid administered for 5 days measured at day 14 relative to vehicle-treated control. Type of data set: functional. Particulars: route intraperitoneal. An outline of the steps: as §2
Data set [17] is described as follows: AUC in NMRI mouse at 50 mg/kg, iv. It counts as ADME, organism-based. Particulars: plasma. More on the design: dose 50 mg/kg, route intravenous. An outline of the steps: (§3)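 Mouse PK after a single i.v. dose. Plasma proteins were precipitated with acetonitrile containing internal standard (3:1 v/v). Samples were analysed by UPLC-MS/MS on a C18 column at 40°C with an acetonitrile–0.05% formic acid gradient, using positive electrospray MRM. Parameters were derived by non-compartmental analysis.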

Data set [18] relates to A2780. The data set is described as follows: Antitumor activity against human A2780 cells xenografted in NMRI/nude mouse containing small tumors assessed as tumor growth inhibition at 15 mg/kg, ip bid administered for 10 days measured during compound administration. The arrangement: dose 15 mg/kg. Type of data set: functional, organism-based. An outline of the steps: (§4)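 A2780 xenografts were dosed i.p. bid at 15 mg/kg. Large tumours (start 500 mm³) were dosed on days 0-4 + 7-11; small tumours (start 100 mm³) on days 0-9. Tumour volume was calculated as width²×length/2 from caliper diameters, and body weight was recorded during treatment. Tumours were followed after treatment up to the maximum allowed size of 1000 mm³.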

The nature of data set [19]: Cmax in NMRI mouse at 50 mg/kg, iv. Type of data set: ADME, organism-based. Particulars: in vivo. The arrangement: dose 50 mg/kg, route intravenous. An outline of the steps:
as §3

Data set [20] deals with A2780. Nature of the data set: Antitumor activity against human A2780 cells xenografted in NMRI/nude mouse assessed as tumor growth inhibition at 15 mg/kg, ip bid administered for 5 days measured at day 14 relative to vehicle-treated control. It counts as functional. Particulars: route intraperitoneal.
Data set [21] deals with A2780. Nature of the data set: Antitumor activity against human A2780 cells xenografted in NMRI/nude mouse containing large tumors assessed as tumor growth inhibition at 15 mg/kg, ip bid administered on day 1 to 4 and day 7 to 11 measured during compound administration. It counts as functional, organism-based. The arrangement: dose 15 mg/kg. An outline of the steps: as §4

A short description of data set [22]: Half life in NMRI mouse at 50 mg/kg, iv. Type of data set: ADME, organism-based. The arrangement: dose 50 mg/kg, route intravenous. To be noted: in vivo. An outline of the steps:
as §3

In data set [23] the target is Nicotinamide phosphoribosyltransferase (Homo sapiens, UniProt P43490). The data set is described as follows: Inhibition of NAMPT in human HepG2 cells using [14C]-nicotinamide/PRPP as substrate assessed as formation of [14C]-nicotinamide mononucleotide after 1 hr by liquid scintillation counting analysis. Type of data set: cell-based.
Sequence of Nicotinamide phosphoribosyltransferase (P43490 whole entry): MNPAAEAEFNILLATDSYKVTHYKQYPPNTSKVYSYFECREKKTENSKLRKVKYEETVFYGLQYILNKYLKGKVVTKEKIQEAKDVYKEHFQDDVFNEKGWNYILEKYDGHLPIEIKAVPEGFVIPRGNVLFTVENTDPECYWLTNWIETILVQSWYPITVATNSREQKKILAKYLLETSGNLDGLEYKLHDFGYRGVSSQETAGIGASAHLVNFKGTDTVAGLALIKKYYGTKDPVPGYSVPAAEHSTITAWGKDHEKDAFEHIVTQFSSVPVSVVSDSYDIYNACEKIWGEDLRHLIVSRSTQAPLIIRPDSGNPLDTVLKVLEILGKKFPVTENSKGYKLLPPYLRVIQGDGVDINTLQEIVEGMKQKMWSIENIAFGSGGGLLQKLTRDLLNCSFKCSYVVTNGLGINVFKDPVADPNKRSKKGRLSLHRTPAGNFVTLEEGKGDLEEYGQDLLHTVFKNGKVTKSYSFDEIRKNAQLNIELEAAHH
Data set [24] has as its system A2780. Nature of the data set: Antitumor activity against human A2780 cells xenografted in NMRI/nude mouse containing large tumors assessed as tumor growth inhibition at 15 mg/kg, ip bid administered on day 1 to 4 and day 7 to 11 measured after compound treatment. Type of data set: functional, organism-based. More on the design: dose 15 mg/kg. An outline of the steps: as §4

The nature of data set [25]: Apparent volume of distribution in NMRI mouse at 50 mg/kg, iv. It counts as ADME, organism-based. The arrangement: dose 50 mg/kg, route intravenous. Particulars: in vivo, read-out: Vz. Summed up: as §3
The test system of data set [26] is Mus musculus. Nature of the data set: Toxicity in human A2780 cells xenografted NMRI/nude mouse containing small tumors assessed as effect on body weight at 15 mg/kg, ip bid administered for 10 days. The arrangement: dose 15 mg/kg, route intraperitoneal. To be noted: in vivo, 240 h. Type of data set: organism-based. Summed up:
as §4

Data set [27] concerns Mus musculus. The data set is described as follows: Toxicity in human A2780 cells xenografted NMRI/nude mouse containing large tumors assessed as effect on body weight at 15 mg/kg, ip bid administered on day 1 to 4 and day 7 to 11. Particulars: in vivo.
Data set [28] is described as follows: Clearance in NMRI mouse at 50 mg/kg, iv. Type of data set: ADME, organism-based. The arrangement: dose 50 mg/kg, route intravenous. Particulars: in vivo. Summed up: as §3
Data set [29] is described as follows: Toxicity in ip dosed NMRI mouse assessed as blood cell count administered as bid for 5 days. Type of data set: organism-based. Particulars: in vivo.
Data set [30] relates to A2780. Nature of the data set: Cytotoxicity against human A2780 cells after 16 hrs by clonogenic assay. Particulars: A2780, 16 h. Type of data set: functional, cell-based. Summed up: as §1
Data set [31] is described as follows: Tmax in NMRI mouse at 50 mg/kg, iv. Type of data set: ADME, organism-based. More on the design: dose 50 mg/kg, route intravenous. To be noted: in vivo. Summed up:
as §3

Data set [32] can be described thus: Toxicity in ip dosed NMRI mouse assessed as body weight loss administered as bid for 5 days. Type of data set: organism-based. Particulars: in vivo.
The test system of data set [33] is A2780. The data set is described as follows: Antitumor activity against human A2780 cells xenografted in NMRI/nude mouse containing small tumors assessed as tumor growth inhibition at 15 mg/kg, ip bid administered for 10 days measured after compound treatment. The arrangement: dose 15 mg/kg. It counts as functional, organism-based. An outline of the steps:
as §4

Broadly, the IC50 is the midpoint of a concentration-inhibition curve. By T/C is commonly meant the ratio of treated to control. The AUC is the area under the concentration-time curve, a measure of exposure. A low value points to low exposure. A word on the Cmax: it is the peak of the concentration-time curve. Broadly, the half-life is the time needed for the level to fall by half in the phase considered. In general, clearance refers to the rate of elimination divided by the concentration. By Tmax is commonly meant the time at which the peak concentration occurs.

The source made the active and inactive calls. Bounds are passed on as bounds.

For the compound `C#CCN(Cc1cc2c(O)nc(C)nc2cc1Br)c1ccc(C(=O)NCc2cccnc2)cc1`, the IC50 in [1] came out at 2.8 nM.

Consider `N#C/N=C(\NCCCCCCS(=O)(=O)N(OCCN1CCOCC1)C1CCCCC1)Nc1ccncc1`, for which the IC50 in the data set with MCF7 [2] is over 50 nM; in data set [3], 0.3 nM; with HCT-116 [5], over 5000 nM; in the data set on MCF7 [6], 1.9 nM; with A2780 [7], 0.55 nM; in the data set with HCT-116 [10] it was 1.9 nM. Moreover, the IC50 with SK-OV-3 was 9.9 nM; in the data set on A-431, over 50 nM; in the data set with MCF7 [14], 0.33 nM; with A2780 [15], 0.025 nM; in the data set on DU-145, over 50 nM; with PC-3, 0.53 nM. The T/C turned out to be 82% with A2780 [4], 24% in the data set on A2780 [13] and 40% in the data set with A2780 [16]. The TGI entry in the data set with A2780 [8] and with A2780 [11] was “Active” in each case. Moreover, the “Ratio IC50” value in the data set with HCT-116 [9] stood at 128. Moreover, the Ratio with A2780 [12] was found to be 12.

On to `N#C/N=C(\NCCCCCCS(=O)(=O)N(CCF)OCC1CCCCC1)Nc1ccncc1`, for which, in data set [17], the AUC stood at 47500 ng·h/mL. The IC50 was over 50 nM in the data set on MCF7 [2]; 0.05 nM in [3]; 3.2 nM in data set [23]; over 5000 nM in the data set with HCT-116 [5]; 0.98 nM with MCF7 [6]; 3.6 nM in the data set on HCT-116 [10]. Also, the IC50 came to 3.4 nM in the data set on SK-OV-3; 0.43 nM in the data set on A2780 [30]; 0.1 nM in the data set with MCF7 [14]; 0.052 nM with A2780 [15]; 6.39 nM with DU-145; 0.35 nM with PC-3. Besides, the TGI result with A2780 [18] and in the data set with A2780 [21] was “Active” in each case. Also, the concentration in data set [19] peaked (Cmax) at 78.5 µg/mL. Also, the T/C with A2780 [20] was found to be 52%. The compound also showed a half-life in data set [22] of 21.6 min. For the same compound, the TGI entry in the data set with A2780 [24] and in the data set with A2780 [33] was “inactive” throughout. Also, in the data set on HCT-116 [9], the “Ratio IC50” value is given as 128. In addition, the Vd in data set [25] stood at 0.547 L/kg. Also, the Activity result in the data set with Mus musculus [26] and in the data set on Mus musculus [27] was “Non-toxic” each time. The same compound had a clearance in data set [28] of 17.5 mL/min/kg. The MTD at 120 h in [29] and in [32] was under 10 mg/kg each time. The Tmax in data set [31] amounted to 4.8 min.

The record behind these values is ChEMBL document CHEMBL3091343, “Nicotinamide phosphoribosyltransferase inhibitors, design, preparation, and structure-activity relationship” (J Med Chem, 2013).
